{"source": "ChEMBL document CHEMBL1149688", "about": "“Tetrapeptide inhibitors of the glutamate vesicular transporter (VGLUT)” (Bioorg Med Chem Lett, 2007)", "note": "Activity calls are given as the source filed them. The calls are words filed in the database; no cut-off is given here."}
{"test_system": "not listed separately", "assay": "Inhibition of [3H]glutamate uptake at VGLUT in rat brain synaptic vesicles", "format": "tissue-based", "outline": "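Rat brain synaptic vesicles (approx. 0.1 mg protein) were incubated with ³H-L-glutamate (0.25 mM) and inhibitor over 0.01-5 mM, and the assay was started by adding substrate. IC50 values were taken from non-linear regression of sigmoidal dose-response curves and converted to Ki with the Cheng-Prusoff relationship, as mean ± s.e.m. (n = 3).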", "units": {"IC50": "µM", "Ki": "µM"}}
{"smiles": "CC[C@H](C)[C@H](NC(=O)[C@H](N)CCC(N)=O)C(=O)N[C@H](CCC(=O)O)C(=O)N[C@@H](Cc1c[nH]c2ccccc12)C(=O)O", "IC50": 864, "Ki": 828}
{"species": "Rattus norvegicus", "assay": "Inhibition of v-ATPase activity in rat brain synaptic vesicles", "format": "tissue-based"}
{"smiles": "NC(=O)CC(NC(=O)C(N)Cc1c[nH]c2ccccc12)C(=O)NC(CCC(=O)O)C(=O)NC(Cc1ccccc1)C(=O)O", "note": "(racemic)", "Activity": "inactive"}
{"smiles": "CCC(C)C(NC(=O)C(N)CCC(N)=O)C(=O)NC(CCC(=O)O)C(=O)NC(Cc1c[nH]c2ccccc12)C(=O)O", "note": "(racemic)", "Activity": "inactive"}
{"test_system": "VGLUT (Rattus norvegicus)", "assay": "Inhibition of [3H]glutamate uptake at VGLUT in rat brain synaptic vesicles relative to control; values are per cent of control", "set-up": "concentration or dose not given beside the values", "units": {"level, % of control": "%"}}
{"smiles": "CC[C@H](C)[C@@H](NC(=O)[C@@H](N)CCC(N)=O)C(=O)N[C@@H](CCC(=O)O)C(=O)N[C@H](Cc1c[nH]c2ccccc12)C(=O)O", "level, % of control": 28}
{"smiles": "CC[C@H](C)[C@@H](NC(=O)[C@@H](N)CCC(N)=O)C(=O)N[C@H](CCC(=O)O)C(=O)N[C@H](Cc1c[nH]c2ccccc12)C(=O)O", "level, % of control": 60}
{"smiles": "CC[C@H](C)[C@@H](NC(=O)[C@H](N)CCC(N)=O)C(=O)N[C@@H](CCC(=O)O)C(=O)N[C@H](Cc1c[nH]c2ccccc12)C(=O)O", "level, % of control": 35}
{"smiles": "NC(=O)CC(NC(=O)C(N)Cc1c[nH]c2ccccc12)C(=O)NC(CCC(=O)O)C(=O)NC(Cc1ccccc1)C(=O)O", "note": "(racemic)", "level, % of control": 13}
{"smiles": "CC[C@H](C)[C@@H](NC(=O)[C@@H](N)CCC(N)=O)C(=O)N[C@@H](CCC(=O)O)C(=O)N[C@@H](Cc1c[nH]c2ccccc12)C(=O)O", "level, % of control": 69}
{"smiles": "CCC(C)C(NC(=O)C(N)CCC(N)=O)C(=O)NC(CCC(=O)O)C(=O)NC(Cc1c[nH]c2ccccc12)C(=O)O", "note": "(racemic)", "level, % of control": 38}
{"smiles": "NC(=O)CCC(N)C(=O)NC(Cc1c[nH]c2ccccc12)C(=O)NC(CCC(=O)O)C(=O)NC(Cc1c[nH]c2ccccc12)C(=O)O", "note": "(racemic)", "level, % of control": 66}
{"smiles": "CC[C@H](C)[C@H](NC(=O)[C@@H](N)CCC(N)=O)C(=O)N[C@H](CCC(=O)O)C(=O)N[C@@H](Cc1c[nH]c2ccccc12)C(=O)O", "level, % of control": 82}
{"smiles": "NC(=O)C[C@H](NC(=O)[C@H](N)Cc1c[nH]c2ccccc12)C(=O)N[C@H](CCC(=O)O)C(=O)N[C@H](Cc1ccccc1)C(=O)O", "level, % of control": 41}
{"smiles": "CC[C@H](C)[C@@H](NC(=O)[C@H](N)CCC(N)=O)C(=O)N[C@H](CCC(=O)O)C(=O)N[C@H](Cc1c[nH]c2ccccc12)C(=O)O", "level, % of control": 63}
